Compounds with a hit are over-represented: about 5.5% of the library has one in this group of screens.
STAT3 inh – STAT3 signaling inhibition; U3A cells, IL-6 STAT3-luciferase reporter, luminescence; host cell line lacks STAT1; inhibition, % at 5.5 µM; 190,000 tested, 0.89% active;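 active = inhibition above the mean inhibition across all screened compounds plus 3 SD, cut at about 44% in these data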;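 also: 0% = DMSO only wells and 100% = 100 µM nifuroxazide control wells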
KCC2 mod – modulators of human KCC2 chloride dependent transport | B-score of Tl+ flux slope (higher = more flux/activation; lower = inhibition) at 10 µM | Q9H2X9 | AID 1456 | 190,000 tested, 2.2% active | KCC2 cells, thallium flux FluoZin-2 fluorescence;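 active = thallium flux slope and its plate-corrected score both differing from the plate sample mean at a set confidence after two filtering rounds, in either direction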;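 also: slope of fluorescence scaled to starting intensity during 10 to 20 s after thallium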
Target sequence (Q9H2X9 whole entry, looked up): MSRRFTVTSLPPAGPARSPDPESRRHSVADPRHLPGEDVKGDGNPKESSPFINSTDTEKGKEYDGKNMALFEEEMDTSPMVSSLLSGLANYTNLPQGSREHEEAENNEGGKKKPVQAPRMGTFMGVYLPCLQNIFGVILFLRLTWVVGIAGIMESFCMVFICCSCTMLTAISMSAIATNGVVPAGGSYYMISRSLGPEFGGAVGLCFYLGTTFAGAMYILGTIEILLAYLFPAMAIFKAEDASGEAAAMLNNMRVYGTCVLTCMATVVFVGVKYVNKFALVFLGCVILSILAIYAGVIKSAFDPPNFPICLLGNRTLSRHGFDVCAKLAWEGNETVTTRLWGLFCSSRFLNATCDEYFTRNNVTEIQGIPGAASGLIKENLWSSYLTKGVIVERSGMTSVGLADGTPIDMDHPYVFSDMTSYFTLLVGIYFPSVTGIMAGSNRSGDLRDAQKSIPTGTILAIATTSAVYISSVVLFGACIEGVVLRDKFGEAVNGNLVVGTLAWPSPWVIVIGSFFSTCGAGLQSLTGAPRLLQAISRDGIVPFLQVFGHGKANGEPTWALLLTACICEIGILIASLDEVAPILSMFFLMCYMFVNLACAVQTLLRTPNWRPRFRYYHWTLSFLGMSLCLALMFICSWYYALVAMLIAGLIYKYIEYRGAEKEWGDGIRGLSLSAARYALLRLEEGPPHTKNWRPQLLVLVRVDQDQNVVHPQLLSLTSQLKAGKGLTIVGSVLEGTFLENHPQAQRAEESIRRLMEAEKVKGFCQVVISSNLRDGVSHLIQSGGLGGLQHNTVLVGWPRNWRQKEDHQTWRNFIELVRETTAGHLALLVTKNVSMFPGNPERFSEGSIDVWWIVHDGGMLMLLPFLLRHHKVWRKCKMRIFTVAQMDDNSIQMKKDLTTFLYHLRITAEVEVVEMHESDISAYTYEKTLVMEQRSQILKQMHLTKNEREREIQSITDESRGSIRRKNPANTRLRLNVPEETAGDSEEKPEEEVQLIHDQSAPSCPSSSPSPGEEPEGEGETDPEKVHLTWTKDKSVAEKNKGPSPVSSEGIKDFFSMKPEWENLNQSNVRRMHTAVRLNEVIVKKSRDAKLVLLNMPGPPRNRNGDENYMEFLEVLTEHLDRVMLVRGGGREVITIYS
STAT1 activator – STAT1 signaling activation | NIH 3T3 STAT1-luciferase reporter, IFN-gamma, luminescence; 100% = IFN-gamma alone, no compound | activation (% of control), % at 5.5 µM | 200,000 tested, 2.6% active;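 active = activation above the screen-wide mean activation plus 3 SD, cut at about 130% in these data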;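 also: raw ratio to IFN-gamma control signal so 100% means no change and 0% no light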
STAT3 activator – increases IL-6 driven STAT3 reporter signal; U3A cells, IL-6 STAT3-luciferase reporter, luminescence; 100% = signal with IL-6 EC80 alone; 190,000 tested, 0.91% active; AID 871; activation (% of control), % at 5.6 µM;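 active = activation above the screen-wide mean of compound activation plus 3 SD, cut at about 130% in these data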;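 also: 0% = background luminescence of wells with medium and substrate only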
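Material: STAT1-lacking human U3A cells, STAT3 luciferase reporter | Benchmarks: IL-6-only wells as 100% reference | Probe or stimulus: IL-6 (33 ng/mL) | Timing: Compound 1 h, then IL-6 6 h at 37 °C | Detection: Luminescence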
STAT1 blocker – reduces IFN-gamma driven STAT1 reporter signal; AID 920; 200,000 tested, 0.35% active; inhibition, % at 5.5 µM; NIH 3T3 STAT1-luciferase reporter, luminescence;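 active = inhibition above a set limit, the mean inhibition across all tested compounds plus 3 SD, cut at about 34% in these data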;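 also: 0% = IFN-gamma with DMSO and 100% = IFN-gamma with 300 µM nifuroxazide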
HSV replic up – increases HSV replication in cells; maximum fold increase; HSV replication augmentation in cells, fold increase; 220,000 tested, 0.005% active; AID 1956; in the data active = maximum fold increase above about 1.5; inconclusive = no clear call, values can overlap the other calls; tested in PC3 cells
An asterisk follows results filed as active; i = inactive; ? = inconclusive; . = no result shown.

SMILES | STAT3 inh | KCC2 mod | STAT1 activator | STAT3 activator | STAT1 blocker | HSV replic up
COc1nc2ccc(C)cc2cc1-c1noc(-c2ccccc2)n1 | -1 | -0.29 | 104 | 101 | -5 | i
CS/C(=N\S(=O)(=O)c1ccc(N)cc1)NS(=O)(=O)c1cccs1 | -7 | . | 101 | 110 | -1 | i
COc1ncccc1-c1nnn(-c2ccc(Cl)nc2)n1 | . | -0.44 | 115 | . | -15 | i
Cc1cccc2c1NC(=O)C2(c1ccc(O)cc1)c1ccc(O)cc1 | -12 | 13* | 96 | 110 | 5 | i
CC(C)C(NC(=O)C1CCCCC1)C(=O)Nc1ccc2c(c1)OCCO2 (stereo unspecified) | 20 | . | 132* | 86 | -35 | i
CCn1c(SC(C)C(=O)O)nc2sc3c(c2c1=O)CCC3 (stereo unspecified) | 9 | 26* | 100 | 98 | 1 | i
O=C(C1CC(c2ccc(F)cc2)=NO1)N1CCc2ccccc2C1 (stereo unspecified) | 19 | -0.77 | 112 | 89 | -13 | i
Cc1ccc(C2CC2c2n[nH]c(=S)n2-c2ccc(C)cc2)cc1 (stereo unspecified) | 9 | 21* | 94 | 95 | 6 | i
O=C(/C=C/c1cccs1)Nc1ccc(Br)cn1 | -39 | 0.53 | 178* | 133* | -86 | i
Cc1nc(-c2ccccc2)sc1-c1ccnn1C | 16 | -0.11 | 141* | 89 | -46 | i
COc1ccc2c(c1)CCc1c(C(=O)NCc3ccco3)noc1-2 | 4 | 0.29 | 129* | 101 | -34 | i
COCCNC(=O)c1noc2c1CCc1cc(OC)ccc1-2 | 1 | -0.0099 | 128 | 105 | -28 | i
CCCC(=O)Nc1ccc(-c2nc3cc(C)ccc3o2)cc1 | 4 | -0.39 | 136* | 99 | -39 | i
CC(C)CC(CO)N1CCN(C(=O)c2cccc(Cl)c2)CCC1=O (stereo unspecified) | . | . | . | . | . | i
O=C(Nc1ccc(N2CCOCC2)c([N+](=O)[O-])c1)c1ccco1 | 0 | -0.73 | 132* | 104 | -38 | i
O=C(N/N=C/c1cccs1)c1n[nH]c2c1CCC2 | 24 | 1.6 | 130* | 79 | -33 | i
CCOC(=O)c1c(C)nc(-c2ccccc2)nc1N | -57 | . | 148* | 152* | -53 | i
CCc1nc(N)c(C#N)c(-c2ccc(O)c(OC)c2)c1C | 1 | -2.9 | 99 | 104 | 1 | i
Fc1ccc(-c2cnn3c(-c4ccncc4)ccnc23)cc1 | 37 | -0.44 | 148* | 74 | -54 | i
Cc1cc(C)c(C#N)c(Sc2ccc(N)cc2)n1 | -7 | -0.99 | 99 | 104 | 1 | i
O=C(/C=C\Nc1ccccc1Br)c1ccc2c(c1)OCO2 | 87* | -0.012 | 24 | 27 | 82* | i
COC(=O)c1ccc(NC(=S)NC(=O)c2c(Cl)cnn2C)cc1 | 18 | 36* | 105 | 81 | -5 | i
Cc1cccc(CSC(=N)N)c1 | -9 | 1 | 95 | 106 | 6 | i
C/C(=N\NC(=O)c1cccs1)c1cccnc1 | 5 | 1 | 115 | 100 | -16 | i
O=C(CCl)N1CCN2C(=O)c3ccccc3C12c1ccc(Cl)cc1 (stereo unspecified) | 3 | -0.06 | 95 | 106 | 5 | i
SMILES | STAT3 inh | KCC2 mod | STAT1 activator | STAT3 activator | STAT1 blocker | HSV replic up
S=c1[nH]nc(Nc2ccc(Cl)cc2)s1 | . | 1 | . | . | . | i
Cc1cc2nc(-c3ccc(SCC(=O)NC(C)C)nc3)[nH]c2cc1C | 1 | -0.72 | 128 | 106 | -30 | i
COc1ccc2c(c1)CCc1c(C(=O)NC3CCCCC3)noc1-2 | 1 | 0.43 | 129* | 103 | -33 | i
CC(C)c1cc(C(=O)NCCc2ccccc2)no1 | 7 | -0.95 | 133* | 105 | -37 | i
COc1ccc(C(=O)NC(=S)NCCc2ccccc2)cc1 | -5 | 0.77 | 112 | 105 | -16 | i
Clc1ccc2nc(-c3ccc4c(c3)OCO4)cn2c1 | 83* | . | 40 | 29 | 65* | i
Cc1nc2c(sc3nc4c(cc32)COC(C)(C)C4)c(=O)n1CC(=O)NCc1ccco1 | -10 | -0.17 | 131* | 111 | -34 | i
S=C(Nc1ccccc1)Nc1ccc(OCc2ccc(Cl)cc2Cl)cc1 | 64* | . | 47 | 51 | 59* | i
Cc1ccc(CNC(=O)CSc2ccsc2[N+](=O)[O-])cc1 | -15 | 0.67 | 134* | 115 | -37 | i
CCSc1nnc(Nc2ccc(C)cc2)s1 | 2 | -1 | 143* | 103 | -47 | i
COC(=O)c1nn(-c2ccccc2)c(=O)cc1Oc1ccccc1 | 4 | 1 | 100 | 102 | 0 | i
CCC(C)/C(C)=N/NC(=O)c1ccc(COc2ccc(Cl)c(C)c2)cc1 (stereo unspecified) | -14 | -1.4 | 130* | 114 | -34 | i
Cc1[nH]c2c(C)cccc2c1CC(=O)O | 5 | -0.53 | 98 | 103 | 0 | i
O=C1NC(=S)S/C1=C/c1ccc(N2CCOCC2)o1 | 7 | -7.7* | 102 | 94 | -2 | i
Cn1cc(C(=O)c2ccccc2)cc1-c1nc2ccccc2n1C | 19 | -0.11 | 94 | 87 | 7 | i
O=C(Nc1cccc(-c2cn3c(n2)SCC3)c1)c1ccc2ccccc2n1 | -12 | -4.3 | 135* | 111 | -39 | i
O=C(COC(=O)C1CC1)Nc1ccc(N=Nc2ccccc2)cc1 | 6 | -0.13 | 136* | 94 | -38 | i
COc1ccccc1NC(=O)COc1ccc(CO)cc1Cl | 10 | -0.21 | 133* | 94 | -35 | i
CCn1cnc2sc(C(=O)Oc3cccc(C)c3)c(C)c2c1=O | 24 | 0.33 | 132* | 88 | -36 | i
CC(=O)C1=C(C)OC(N)=C(C#N)C1c1cc2cc(C)c(C)cc2nc1Cl (stereo unspecified) | -94 | . | 96 | 178* | 5 | i
Clc1ccc(-c2nnc(SCc3ccon3)o2)c(Cl)c1 | 35 | 0.42 | 141* | 72 | -28 | .
Cc1occc1-c1nnc(SCC(=O)Nc2nc3ccccc3s2)o1 | 2 | . | 115 | 101 | -16 | i
COC(=O)c1ccc(C)c(NS(=O)(=O)c2ccc(OC)cc2)c1 | -24 | . | 103 | 120 | 0 | i
CCN(CC)CCN1C(=O)C(O)=C(C(=O)c2cc3cccc(OC)c3o2)C1c1cccs1 (stereo unspecified) | . | 0.064 | . | . | . | i
CCC(=O)N1CCN(c2ccc(NC(=O)COc3ccccc3[N+](=O)[O-])cc2)CC1 | 33 | 0.13 | 106 | 77 | -8 | i
O=C(NCc1ccco1)C(=O)N1CCCC1 | 2 | -1 | 108 | 103 | -10 | i
Nc1ccc(O)c2c1C(=O)c1ccccc1C2=O | 16 | -1 | 103 | 96 | -4 | i
Cc1cc(C)n2cc(CSCc3ccco3)nc2n1 | 0 | . | 92 | 102 | 9 | i
